Assay results from ChEMBL document CHEMBL5647697, “Akt inhibition synergizes with polycomb repressive complex 2 inhibition in the treatment of multiple myeloma” (2019).
The source made the active and inactive calls. The rule behind the calls is not given here.

Columns and labels:
[1] = system: OPM-2; experiment: Synergistic activity against human OPM-2 cells assessed as combination index preincubated in presence of 5 uM UNC1999 for 72 hrs followed by compound addition at 5 uM incubated for 48 hrs by MTS assay
[2] = system: NCI-H929; experiment: Induction of apoptosis in human NCI-H929 cells assessed as early apoptotic cells preincubated in presence of 5 micromol/L UNC1999 for 48 hrs followed by compound addition at 2 micromol/L incubated for 12 hrs by annexin V/PI staining based flow cytometry (reference value: 0.37%); type: functional; conditions: dose 2 µmol/L, at 2 µM
[3] = system: OPM-2/BTZ; experiment: Synergistic activity against human OPM-2/BTZ cells assessed as combination index preincubated in presence of 5 uM GSK126 for 72 hrs followed by compound addition at 1 uM incubated for 48 hrs by MTT assay; type: functional
[4] = system: OPM-2/BTZ; experiment: Synergistic activity against human OPM-2/BTZ cells assessed as combination index preincubated in presence of 1.25 uM GSK126 for 72 hrs followed by compound addition at 1 uM incubated for 48 hrs by MTT assay; type: functional
[5] = system: MM1.S; experiment: Induction of apoptosis in human MM1.S cells assessed as late apoptotic cells at 2 micromol/L incubated for 12 hrs by annexin V/PI staining based flow cytometry (reference value: 3.6%); type: functional; conditions: dose 2 µmol/L, at 2 µM
[6] = system: OPM-2; experiment: Synergistic activity against human OPM-2 cells assessed as combination index preincubated in presence of 2.5 uM GSK126 for 72 hrs followed by compound addition at 5 uM incubated for 48 hrs by MTT assay; type: functional
[7] = system: OPM-2/BTZ; experiment: Downregulation of EZH2 protein expression in human OPM-2/BTZ cells at 0.3 to 5 micromol/L for 6 to 48 hrs by Western blot analysis; type: functional, cell-based; conditions: dose 0.3-5 µmol/L, time 6-48 hrs
[8] = system: OPM-2/BTZ; experiment: Synergistic activity against human OPM-2/BTZ cells assessed as combination index preincubated in presence of 2.5 uM UNC1999 for 72 hrs followed by compound addition at 0.5 uM incubated for 48 hrs by MTT assay; type: functional
[9] = system: OPM-2; experiment: Synergistic activity against human OPM-2 cells assessed as combination index preincubated in presence of 2.5 uM UNC1999 for 72 hrs followed by compound addition at 5 uM incubated for 48 hrs by MTT assay; type: functional
[10] = system: MM1.S; experiment: Downregulation of EZH2 mRNA expression in human MM1.S cells at 0.3 to 3 micromol/L after 24 hrs by qRT-PCR analysis; type: functional, cell-based; conditions: dose 0.3-3 µmol/L
Procedure, shortened: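 MM.1S and H929 cells given TAS-117 at the indicated doses for 24 h. mRNA measured by RT-qPCR, fold change after normalization to GAPDH; SD of triplicates; significance versus untreated control.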

[11] = system: OPM-2/BTZ; experiment: Synergistic activity against human OPM-2/BTZ cells assessed as combination index preincubated in presence of 2.5 uM GSK126 for 72 hrs followed by compound addition at 2 uM incubated for 48 hrs by MTT assay; type: functional
[12] = system: NCI-H929; experiment: Synergistic activity against human NCI-H929 cells assessed as combination index […] in presence of 2.5 uM UNC1999 […] at 0.125 uM incubated for 48 hrs by […]; type: functional
Procedure, shortened: (§1)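 Cells were exposed to the EZH2/EZH1 inhibitor (UNC1999 or GSK126) for 72 h in total, with the Akt inhibitor added for the last 48 h. Viability was read by MTS assay relative to untreated control cells, in triplicate. The combination index for each dose pair came from isobologram analysis.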

[13] = system: OPM-2; experiment: Synergistic activity against human OPM-2 cells assessed as combination index preincubated in presence of 2.5 uM UNC1999 for 72 hrs followed by compound addition at 2.5 uM incubated for 48 hrs by MTT assay; type: functional
[14] = system: OPM-2/BTZ; experiment: Synergistic activity against human OPM-2/BTZ cells assessed as combination index preincubated in presence of 2.5 uM GSK126 for 72 hrs followed by compound addition at 1 uM incubated for 48 hrs by MTT assay; type: functional
[15] = system: MM1.S; experiment: Induction of apoptosis in human MM1.S cells assessed as late apoptotic cells preincubated in presence of 5 micromol/L UNC1999 for 48 hrs followed by compound addition at 2 micromol/L incubated for 12 hrs by annexin V/PI staining based flow cytometry (reference value: 3.6%); type: functional; conditions: dose 2 µmol/L, at 2 µM
[16] = system: MM1.S; experiment: Upregulation of FOXO4 […] expression in human MM1.S cells assessed as enhanced nuclear accumulation at 1 micromol/L after 24 hrs by immunofluorescence staining; type: functional, cell-based; conditions: dose 1.0 µmol/L
[17] = system: MM1.S; experiment: Upregulation of FOXO3 […] expression in human MM1.S cells assessed as enhanced nuclear accumulation at 1 micromol/L after 24 hrs by immunofluorescence staining; type: functional, cell-based; conditions: dose 1.0 µmol/L
[18] = system: MM1.S; experiment: Upregulation of EZH1 mRNA expression in human MM1.S cells at 0.03 to 3 micromo/L at 6 to 48 hrs by qRT-PCR analysis; type: functional, cell-based; conditions: dose 0.03-3 µmol/L, time 6-48 hrs
Procedure, shortened: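 EZH1 mRNA was measured by qRT-PCR in MM.1S and H929 cells. Dose series: cells were treated with graded TAS-117 for 24 h. Time course: cells were treated with 3 μmol/L for the indicated times. Fold change is after GAPDH normalization, relative to the untreated control. Data are SD of triplicates.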

[19] = system: OPM-2/BTZ; experiment: Cytotoxicity against human OPM-2/BTZ cells assessed as reduction in cell viability at 0.3125 to 10 micromol/L after 48 hrs by MTS assay; type: functional, cell-based; conditions: dose 0.3125-10 µmol/L
Procedure, shortened: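 Seven myeloma lines (MM.1S, H929, OPM2/BTZ among them) exposed to TAS-117 at increasing concentrations up to 10 μmol/L for 48 h. Viability read by MTS against an untreated control; mean ± SD of triplicates.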

[20] = system: NCI-H929; experiment: Downregulation of cyclin D1 protein expression in human NCI-H929 cells incubated at 0.3 to 3 micromol/L for 48 hrs by Western blot analysis; type: functional, cell-based; conditions: dose 0.3-3 µmol/L
Procedure, shortened: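 MM.1S and H929 cells given TAS-117 at the indicated doses for 48 h. Protein levels assessed by immunoblot.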

[21] = system: OPM-2/BTZ; experiment: Downregulation of CDK2 protein expression in human OPM-2/BTZ cells incubated at 0.3 to 3 micromol/L for 48 hrs by Western blot analysis; type: functional, cell-based; conditions: dose 0.3-3 µmol/L
[22] = system: MM1.S; experiment: Downregulation of EZH2 mRNA expression in human MM1.S cells transduced with EZH1 at 0.3 micromol/L after 24 hrs by qRT-PCR analysis; type: functional, cell-based; conditions: dose 0.3 µmol/L
Procedure, shortened: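 EZH1-shRNA or shLuc lentivirus-transduced MM.1S cells treated with TAS-117 at the indicated doses for 24 h. EZH2 mRNA by RT-qPCR, fold change normalized to GAPDH.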

[23] = system: OPM-2; experiment: Synergistic activity against human OPM-2 cells assessed as combination index preincubated in presence of 5 uM UNC1999 for 72 hrs followed by compound addition at 2.5 uM incubated for 48 hrs by MTS assay
[24] = system: MM1.S; experiment: Synergistic activity against human MM.1S cells assessed as combination index […] at 0.25 uM incubated for 48 hrs by MTT assay; type: functional
Procedure, shortened: as §1

[25] = system: NCI-H929; experiment: Induction of apoptosis in human NCI-H929 cells assessed as late apoptotic cells at 5 micromol/L incubated for 48 hrs by annexin V/PI staining based flow cytometry (reference value: […]%); type: functional; conditions: dose 5 µmol/L

## C[C@]1(O)C[C@@](N)(c2ccc(-c3nc4n(c3-c3ccccc3)COc3ccncc3-4)cc2)C1 [PIFUSERTIB]
[1]
  CI: 6.32
[2]
  Activity: 16.1%
[3]
  CI: 1.274
[4]
  CI: 0.923
[5]
  Activity: 4.57%
[6]
  CI: 6.9
[7]
  Activity: Active
[8]
  CI: 0.499
[9]
  CI: 3.1
[10]
  Activity: Active
[11]
  CI: 0.205
[12]
  CI: 0.783
[13]
  CI: 2.79
[14]
  CI: 0.359
[15]
  Activity: 25.3%
[16]
  Activity: Active
[17]
  Activity: Active
[18]
  Activity: Dose-Dependent Effect
[19]
  Activity: Active
[20]
  Activity: Active
[21]
  Activity: Active
[22]
  Activity: Active
[23]
  CI: 5.53
[24]
  CI: 0.307
[25]
  Activity: 6.81%
